Results published in ChEMBL document CHEMBL3132834, “Synthesis and biological activity of NOSH-naproxen (AVT-219) and NOSH-sulindac (AVT-18A) as potent anti-inflammatory agents with chemotherapeutic potential” (Medchemcomm, 2013).

Columns and labels:
HT-29 = assay: Cytotoxicity against human HT-29 cells assessed as growth inhibition after 24 hrs by MTT assay; type: functional, cell-based; settings: HT-29, 24 h
How it was run: (§1)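 Cells grown in 10% FCS medium: HT-29 in McCoy 5A; MCF-7 and BxPC-3 in DMEM. 50,000 cells/well exposed to a range of concentrations for 24 h. MTT added for 2 h at 37°C, formazan dissolved in 10% SDS/0.01 M HCl, A570 read. IC₅₀ from cell numbers; mean ± S.E.M. of 5–7 experiments in triplicate. Ratios are parent IC₅₀ over hybrid IC₅₀.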

[1] = Cytotoxicity against human BxPC3 cells assessed as growth inhibition after 24 hrs by MTT assay; type: functional, cell-based; settings: BXPC-3, 24 h; how it was run: as §1
Rattus norvegicus [2] = assay: Antiinflammatory activity in carrageenan-induced Wistar rat model assessed as inhibition of PGE2 level at 200 mg/kg through gavage administered 1 hr prior to carrageenan-challenge measured after 4 hrs (reference value: 95 +/- 7 pg/mL); type: functional
Serum = assay: Prodrug conversion in carrageenan-induced Wistar rat model assessed as sulfide species in serum at 200 mg/kg through gavage administered 1 hr prior to carrageenan-challenge; type: ADME, organism-based; design: dose 200 mg/kg; settings: in vivo, po
How it was run: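 Blood taken at the end of the carrageenan edema study from gavage-dosed rats (3 per group). Sulfide measured by the methylene blue method: plasma mixed with zinc acetate, trichloroacetic acid, N,N-dimethyl-p-phenylenediamine and FeCl₃ in 7.2M HCl, A670 read after 15 min. Run in duplicate against a NaHS calibration curve (1-250 μM). The read-out is total H₂S + HS⁻ + S²⁻.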

MCF7 = assay: Cytotoxicity against human MCF7 cells assessed as growth inhibition after 24 hrs by MTT assay; type: functional, cell-based; settings: MCF7, 24 h; how it was run: as §1
Jurkat = assay: Cytotoxicity against human Jurkat cells assessed as growth inhibition after 24 hrs by MTT assay; type: functional, cell-based
How it was run: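 30,000 cells/well added to serially diluted compounds in V-bottom plates, 24 h at 37°C in 5% CO₂. MTT (1.1 mg/mL) added for 4 h more, formazan dissolved in DMSO, A570 read. IC₅₀ from 5–7 experiments in triplicate; ratio is parent IC₅₀ over hybrid IC₅₀.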

Rattus norvegicus [3] = assay: Antiinflammatory activity in Wistar rat assessed as inhibition of carrageenan-induced paw volume at 200 mg/kg through gavage administered 1 hr prior to carrageenan-challenge measured after 4 hrs (reference value: 1.1 +/- 0.1 mL); type: functional

Compound | IC50 (HT-29) [µM] | IC50 [1] [µM] | Activity (Rattus norvegicus [2]) [pg/mg] | Stability (Serum) | IC50 (MCF7) [µM] | IC50 (Jurkat) [µM] | Activity (Rattus norvegicus [3]) [mL]
Oc1ccc(-c2cc(=S)ss2)cc1 | 35 |  |  |  |  |  | 
CC1=C(CC(=O)O)c2cc(F)ccc2/C1=C\c1ccc([S+](C)[O-])cc1 (stereo unspecified) | 800 | 980 | 12 | Stable | 965 | 699 | 0.22
COc1ccc2cc([C@H](C)C(=O)O)ccc2c1 [NAPROXEN] | 2600 | 2450 |  |  | 2380 |  | 
